Experimental data: ChEMBL document CHEMBL4145481, “Synthesis and biological evaluation of novel bavachinin analogs as anticancer agents” (Eur J Med Chem, 2018)
The source made the active and inactive calls. No cut-off for these calls is given here.

What was measured:
HCT-116 [1] = test: Induction of morphological changes in human HCT116 cells assessed as cell shrinkage after 24 hrs by phase contrast microscopic analysis; type: functional, cell-based
How it was run: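 HCT-116 cells were exposed 24 h to 3.6, 7.2 and 14.4 μM, alongside an untreated control. Morphology was photographed by phase contrast microscopy at 20x.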

A549 [2] = test: Cytotoxicity against human A549 cells assessed as growth inhibition after 48 hrs by SRB assay; type: functional, cell-based; details: A549, 48 h
How it was run: (§1)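 Cells were grown in RPMI-1640 with 10% FBS and penicillin/streptomycin at 37°C, 5% CO₂. Seeding was PC-3 7000, MCF-7 8000, A549 7500 and HCT-116 7000 cells/well, with 24 h attachment. Cells were exposed to 1, 5, 10, 30 and 50 μM for 48 h, with a 5-fluorouracil reference. Cells were TCA-fixed (1 h, 4°C) and stained with 0.4% SRB. Bound dye was dissolved in 10 mM Tris pH 10.4 and read at 540 nm. IC50 came from the concentration-response.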

HCT-116 [3] = test: Antimigratory activity against human HCT116 cells assessed as inhibition of wound closure up to 24 hrs by wound scratch assay; type: functional, cell-based
How it was run: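 HCT-116 cells were plated at 8×10^5/well and grown to 70–80% confluence, then serum-starved 24 h. The monolayer was scratched with a pipette tip and treated at 3.6, 7.2 and 14.4 μM for 24 h. Wounds were imaged at 0 and 24 h (20x). Percent wound closure was computed from wound areas relative to control; means ± SD, n = 3.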

PC-3 [4] = test: Cytotoxicity against human PC3 cells assessed as growth inhibition at 50 uM after 48 hrs by SRB assay relative to control; type: functional; details: PC-3, 48 h, read-out: GI
How it was run: (§2)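 SRB growth-inhibition run in RPMI-1640/10% FBS at 37°C, 5% CO₂. Cell lines were seeded (PC-3 7000, MCF-7 8000, A549 7500, HCT-116 7000/well) and attached 24 h. The treatment series included 50 μM, with 48 h exposure. Cells were cold-TCA fixed and stained with 0.4% SRB. Dye was solubilized in 10 mM Tris pH 10.4 and read at 540 nm against untreated control.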

A549 [5] = test: Cytotoxicity against human A549 cells assessed as growth inhibition at 50 uM after 48 hrs by SRB assay relative to control; type: functional; details: A549, 48 h, read-out: GI; how it was run: as §2
HCT-116 [6] = test: Induction of apoptosis in human HCT116 cells assessed as PARP cleavage at 3.6 uM after 24 hrs by Western blot analysis; type: functional, cell-based
How it was run: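 HCT-116 cells were treated 24 h at 3.6, 7.2 and 14.4 μM. RIPA whole-cell lysates with protease/phosphatase inhibitors were BCA-quantified. Equal protein was run on 10% SDS-PAGE and transferred to PVDF, then blocked with 5% BSA/TBST for 1 h. Blots were probed with anti-PARP (1:1000) and β-actin (1:500, loading control) plus HRP secondaries. The read-out was the 89 kDa cleaved fragment.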

HCT-116 [7] = test: Cytotoxicity against human HCT116 cells assessed as growth inhibition after 48 hrs by SRB assay; type: functional, cell-based; details: HCT-116, 48 h; how it was run: as §1
PC-3 [8] = test: Cytotoxicity against human PC3 cells assessed as growth inhibition after 48 hrs by SRB assay; type: functional, cell-based; details: PC-3, 48 h; how it was run: as §1
HCT-116 [9] = test: Cytotoxicity against human HCT116 cells assessed as growth inhibition at 50 uM after 48 hrs by SRB assay relative to control; type: functional; details: HCT-116, 48 h, read-out: GI; how it was run: as §2
HCT-116 [10] = test: Anticlonogenic activity against human HCT116 cells incubated for 24 hrs measured up to 14 days by crystal violet staining-based assay; type: functional, cell-based
How it was run: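 HCT-116 cells (8x10^4/mL/well) were treated 24 h at 3.6, 7.2 and 14.4 μM. They were then trypsinized and re-seeded at 1000 cells/well, and grown about 14 days to colonies of >50 cells. Colonies were fixed in 4% formaldehyde and stained with 0.5% crystal violet. Colony number was expressed relative to untreated control, with 5-fluorouracil as reference; means ± SD, n = 3.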

MCF7 [11] = test: Cytotoxicity against human MCF7 cells assessed as growth inhibition at 50 uM after 48 hrs by SRB assay relative to control; type: functional; details: MCF7, 48 h, read-out: GI; how it was run: as §2
HCT-116 [12] = test: Induction of mitochondrial membrane potential loss in human HCT116 cells after 24 hrs by rhodamine123 staining based fluorescence microscopic analysis; type: functional, cell-based
How it was run: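 Cells were seeded at 1×10^6/1.5 mL/well and treated 24 h at 3.6, 7.2 and 14.4 μM, with 5-FU at 5 μM as reference. Rhodamine-123 (10 nM) was added for the final 1 h. After a PBS wash, fluorescence was imaged by microscopy.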

MCF7 [13] = test: Cytotoxicity against human MCF7 cells assessed as growth inhibition after 48 hrs by SRB assay; type: functional, cell-based; details: MCF7, 48 h; how it was run: as §1
HepG2 = test: Cytotoxicity against human HepG2 cells; type: functional, cell-based

Structure (SMILES)	Activity (HCT-116 [1])	IC50 (A549 [2])	inhibition (HCT-116 [3])	inhibition of growth at 50 µM (PC-3 [4])	inhibition of growth at 50 µM (A549 [5])	Activity (HCT-116 [6])	IC50 (HCT-116 [7])	IC50 (PC-3 [8])	inhibition of growth at 50 µM (HCT-116 [9])	Activity (HCT-116 [10])	inhibition of growth at 50 µM (MCF7 [11])	Activity (HCT-116 [12])	IC50 (MCF7 [13])	IC50 (HepG2)
COc1ccc([C@@H]2C/C(=N/OCc3cn(-c4ccc(C(N)=O)cc4)nn3)c3cc(CC=C(C)C)c(OC)cc3O2)cc1	Dose-dependent effect	7.72 µM	Dose-dependent effect	100%	100%	Active	7.13 µM	16.1 µM	100%	Dose-dependent effect	100%	Dose-dependent effect	11.7 µM	–
COc1cc2c(cc1CC=C(C)C)C(=O)C[C@@H](c1ccc(OC3O[C@H](CO)[C@@H](O)[C@H](O)[C@H]3O)cc1)O2 (some centres undefined)	–	–	–	–	–	–	–	–	–	–	–	–	–	48.5 µM
